Among the data in publication PMC8453095 (Journal of molecular biology, 2021) are Ki values, retold here.

In one assay the target is DnaG(ZBD+RPD) (Bacillus subtilis, UniProt P05096). The format is biochemical. The essentials:
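His-tagged DnaGΔ440-603 (ZBD+RPD), expressed in BL21(DE3) cells and Ni-affinity purified, used at 200 nM. Template (500 nM ssDNA) and NTPs (0.4 mM ATP, CTP, UTP; GTP 0–400 μM) briefly preincubated ± inhibitor before enzyme. Buffer: 50 mM Tris pH 7.5, 10 mM Mg acetate, 5 mM MnCl2, 5 mM CaCl2. Ran at 37°C. Dye read at 5, 10, 20 and 30 min (ex 485/em 528 nm). V0 was normalised to enzyme, and Ki came from inhibition-model fits; n≥3.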

A further assay addresses T1, full-length DnaG (Bacillus subtilis, UniProt P05096).
T1 sequence (P05096 1-603): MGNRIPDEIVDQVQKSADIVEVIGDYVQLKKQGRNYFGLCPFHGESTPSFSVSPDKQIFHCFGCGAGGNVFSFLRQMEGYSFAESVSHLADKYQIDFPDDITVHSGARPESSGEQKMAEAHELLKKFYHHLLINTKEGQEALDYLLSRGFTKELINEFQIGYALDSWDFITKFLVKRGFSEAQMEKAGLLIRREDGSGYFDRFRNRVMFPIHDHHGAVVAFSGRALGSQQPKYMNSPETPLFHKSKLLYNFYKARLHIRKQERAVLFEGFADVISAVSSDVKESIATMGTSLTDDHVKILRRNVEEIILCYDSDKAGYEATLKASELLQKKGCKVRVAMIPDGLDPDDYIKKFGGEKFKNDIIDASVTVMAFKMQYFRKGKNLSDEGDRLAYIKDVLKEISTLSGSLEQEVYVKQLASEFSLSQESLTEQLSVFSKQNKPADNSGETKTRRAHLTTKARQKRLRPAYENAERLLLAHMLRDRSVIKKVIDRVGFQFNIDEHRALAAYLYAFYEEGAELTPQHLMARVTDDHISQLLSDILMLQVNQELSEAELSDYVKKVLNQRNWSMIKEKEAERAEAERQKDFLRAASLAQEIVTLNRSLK
In kind it is biochemical. The essentials:
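Full-length His-tagged DnaG, Ni-affinity purified, at 100 nM was added last to 500 nM ssDNA template with 0.4 mM ATP, CTP, UTP and GTP at 0, 12.5, 25, 50, 100, 200 or 400 μM, preincubated ± inhibitor. Buffer: 50 mM Tris pH 7.5 with Mg2+, Mn2+, Ca2+ and 10 mM DTT. Incubated 37°C, 30 min; heteroduplex dye fluorescence read at four time points. V0 per enzyme; Ki fitted to competitive/uncompetitive/noncompetitive/mixed models; n≥3.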

On to `Nc1nc2c(ncn2[C@@H]2O[C@H](COP(=O)(O)OP(=O)(O)OP(=O)(O)O)[C@@H](OP(=O)(O)OP(=O)(O)O)[C@H]2O)c(=O)[nH]1` [pppGpp], for which the Ki turned out to be 115 ± 17.8 µM at DnaG(ZBD+RPD) and 163 ± 37 µM at full-length DnaG.

Compound `Nc1nc2c(ncn2[C@@H]2O[C@H](COP(=O)(O)OP(=O)(O)O)[C@@H](OP(=O)(O)OP(=O)(O)O)[C@H]2O)c(=O)[nH]1` [ppGpp] came in with a Ki on full-length DnaG of 777 ± 110 µM.
